ChEMBL document CHEMBL1148546, “3-Arylpiperazinylethyl-1H-pyrrolo[2,3-d]pyrimidine-2,4(3H,7H)-dione derivatives as novel, high-affinity and selective alpha(1)-adrenoceptor ligands” (Bioorg Med Chem Lett, 2006)

What was measured:
[1] = target: T1, Alpha-1D adrenergic receptor (Rattus norvegicus) (UniProt P23944); assay: Antagonistic activity at ADRA1D in rat thoracic aorta; assay type: functional, tissue-based
T1 sequence (whole entry): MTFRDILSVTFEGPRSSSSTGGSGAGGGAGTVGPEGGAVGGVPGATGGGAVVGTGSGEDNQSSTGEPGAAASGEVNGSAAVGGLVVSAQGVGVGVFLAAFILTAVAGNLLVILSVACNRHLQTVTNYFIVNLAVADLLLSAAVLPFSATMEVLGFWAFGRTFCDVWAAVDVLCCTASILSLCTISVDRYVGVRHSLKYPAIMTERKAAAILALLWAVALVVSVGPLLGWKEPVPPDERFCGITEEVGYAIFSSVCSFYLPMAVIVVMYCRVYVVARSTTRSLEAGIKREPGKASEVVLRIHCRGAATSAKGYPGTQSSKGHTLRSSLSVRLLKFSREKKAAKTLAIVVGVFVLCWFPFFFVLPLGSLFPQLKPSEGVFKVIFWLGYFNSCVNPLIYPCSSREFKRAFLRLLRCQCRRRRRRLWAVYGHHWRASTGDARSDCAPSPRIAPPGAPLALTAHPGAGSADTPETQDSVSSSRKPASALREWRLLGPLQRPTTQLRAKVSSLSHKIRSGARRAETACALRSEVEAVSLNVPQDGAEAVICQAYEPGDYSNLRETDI
How it was run: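 Antagonism in isolated rat tissues: prostatic vas deferens (α1A), spleen (α1B), thoracic aorta (α1D). Each compound tested at a single concentration, and each concentration was investigated at least four times. pKb was calculated by the van Rossum method. pA2 was derived from Arunlakshana–Schild plots. WB4101 was used as the standard.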

[2] = target: Alpha adrenergic receptor 1A and 1D (Rattus norvegicus) (UniProt P23944+P43140); assay: Selectivity for ADRA1D over ADRA1A; assay type: protein assay
Alpha adrenergic receptor 1A and 1D (Rattus norvegicus), sequence (P43140 whole entry, looked up, one chain of several): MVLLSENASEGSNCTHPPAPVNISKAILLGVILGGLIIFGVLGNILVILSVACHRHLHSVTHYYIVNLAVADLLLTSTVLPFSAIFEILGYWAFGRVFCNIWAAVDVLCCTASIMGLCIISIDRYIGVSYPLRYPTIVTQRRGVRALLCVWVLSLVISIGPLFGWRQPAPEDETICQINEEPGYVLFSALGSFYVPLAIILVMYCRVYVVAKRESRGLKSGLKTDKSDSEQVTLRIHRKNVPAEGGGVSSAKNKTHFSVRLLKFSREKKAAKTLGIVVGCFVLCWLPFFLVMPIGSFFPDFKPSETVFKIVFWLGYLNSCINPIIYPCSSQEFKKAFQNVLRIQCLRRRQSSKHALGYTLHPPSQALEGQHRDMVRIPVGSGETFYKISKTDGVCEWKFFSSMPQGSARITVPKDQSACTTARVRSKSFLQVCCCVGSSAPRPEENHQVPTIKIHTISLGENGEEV
How it was run: (§1)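 Subtype selectivity is the antilog of the difference between the pKb values at α1A, α1B and α1D, measured in isolated rat prostatic vas deferens, spleen and thoracic aorta.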

[3] = target: D(2) dopamine receptor (Homo sapiens, UniProt P14416); assay: Binding affinity to dopamine D2 receptor
D(2) dopamine receptor, sequence (P14416 whole entry): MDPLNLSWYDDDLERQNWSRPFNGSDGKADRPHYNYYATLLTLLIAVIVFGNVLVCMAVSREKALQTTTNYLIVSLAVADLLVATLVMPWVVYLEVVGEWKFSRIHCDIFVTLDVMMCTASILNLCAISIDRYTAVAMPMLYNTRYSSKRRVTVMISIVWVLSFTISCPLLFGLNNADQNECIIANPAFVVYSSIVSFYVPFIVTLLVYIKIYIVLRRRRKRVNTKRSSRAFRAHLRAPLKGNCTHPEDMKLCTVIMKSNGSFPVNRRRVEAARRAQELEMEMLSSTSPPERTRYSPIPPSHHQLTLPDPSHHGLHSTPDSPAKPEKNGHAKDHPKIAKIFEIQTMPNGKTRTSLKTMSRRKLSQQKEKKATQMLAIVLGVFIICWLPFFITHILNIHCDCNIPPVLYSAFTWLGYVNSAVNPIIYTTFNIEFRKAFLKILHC

[4] = species: Homo sapiens; assay: Selectivity for dopamine D1 over adrenergic alpha-1 receptor
How it was run: (§2)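 Selectivity is the ratio of Ki at 5-HT1A, D1 or D2 to Ki at α1. Ki values are means (±SD) of three separate experiments.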

[5] = target: T2, 5-hydroxytryptamine receptor 1A (Homo sapiens, UniProt P08908); assay: Binding affinity to 5HT1A
T2 sequence (P08908 whole entry): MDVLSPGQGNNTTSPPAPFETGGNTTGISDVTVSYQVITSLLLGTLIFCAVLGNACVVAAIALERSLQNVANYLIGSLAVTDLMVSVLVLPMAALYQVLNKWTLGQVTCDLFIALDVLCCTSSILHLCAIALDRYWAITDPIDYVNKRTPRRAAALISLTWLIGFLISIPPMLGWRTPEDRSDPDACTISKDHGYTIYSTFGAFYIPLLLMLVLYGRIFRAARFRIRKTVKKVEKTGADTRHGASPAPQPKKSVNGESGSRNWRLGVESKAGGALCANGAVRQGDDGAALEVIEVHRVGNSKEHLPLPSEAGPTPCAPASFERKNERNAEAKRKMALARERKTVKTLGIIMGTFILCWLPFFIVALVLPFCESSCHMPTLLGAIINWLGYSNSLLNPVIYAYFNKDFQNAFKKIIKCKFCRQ

[6] = target: T3, Adrenergic receptor alpha-1 (Homo sapiens, UniProt P35348+P25100+P35368); assay: Binding affinity to adrenergic alpha-1 receptor; assay type: protein assay
T3 sequence (P35348 whole entry): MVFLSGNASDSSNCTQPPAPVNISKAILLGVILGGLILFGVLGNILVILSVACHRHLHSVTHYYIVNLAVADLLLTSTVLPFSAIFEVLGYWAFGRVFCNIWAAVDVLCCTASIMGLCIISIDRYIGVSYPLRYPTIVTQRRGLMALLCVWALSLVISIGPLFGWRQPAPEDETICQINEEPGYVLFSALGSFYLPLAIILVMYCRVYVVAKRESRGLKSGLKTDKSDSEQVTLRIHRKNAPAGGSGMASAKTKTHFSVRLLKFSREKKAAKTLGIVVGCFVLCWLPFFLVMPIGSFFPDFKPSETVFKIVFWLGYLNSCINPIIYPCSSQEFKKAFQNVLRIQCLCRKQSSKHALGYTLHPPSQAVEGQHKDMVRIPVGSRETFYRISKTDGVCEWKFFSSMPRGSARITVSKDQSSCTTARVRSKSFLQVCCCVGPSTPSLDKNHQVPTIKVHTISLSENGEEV
T3 sequence (P25100 whole entry): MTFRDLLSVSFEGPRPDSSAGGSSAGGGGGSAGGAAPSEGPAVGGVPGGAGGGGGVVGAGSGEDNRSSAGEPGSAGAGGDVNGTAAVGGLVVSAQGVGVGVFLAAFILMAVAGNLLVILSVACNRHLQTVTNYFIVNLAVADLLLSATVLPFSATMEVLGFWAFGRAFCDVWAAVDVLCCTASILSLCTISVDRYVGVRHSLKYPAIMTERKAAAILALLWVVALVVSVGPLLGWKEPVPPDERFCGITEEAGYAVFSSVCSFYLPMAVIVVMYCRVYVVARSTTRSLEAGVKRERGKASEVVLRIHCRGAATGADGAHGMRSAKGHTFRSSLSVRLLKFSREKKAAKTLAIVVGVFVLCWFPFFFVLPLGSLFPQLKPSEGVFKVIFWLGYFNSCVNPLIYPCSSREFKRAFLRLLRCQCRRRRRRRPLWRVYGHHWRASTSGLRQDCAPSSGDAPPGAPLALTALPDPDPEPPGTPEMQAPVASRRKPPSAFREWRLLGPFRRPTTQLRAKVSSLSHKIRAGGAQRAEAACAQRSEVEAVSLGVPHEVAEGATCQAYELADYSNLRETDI
T3 sequence (P35368 whole entry): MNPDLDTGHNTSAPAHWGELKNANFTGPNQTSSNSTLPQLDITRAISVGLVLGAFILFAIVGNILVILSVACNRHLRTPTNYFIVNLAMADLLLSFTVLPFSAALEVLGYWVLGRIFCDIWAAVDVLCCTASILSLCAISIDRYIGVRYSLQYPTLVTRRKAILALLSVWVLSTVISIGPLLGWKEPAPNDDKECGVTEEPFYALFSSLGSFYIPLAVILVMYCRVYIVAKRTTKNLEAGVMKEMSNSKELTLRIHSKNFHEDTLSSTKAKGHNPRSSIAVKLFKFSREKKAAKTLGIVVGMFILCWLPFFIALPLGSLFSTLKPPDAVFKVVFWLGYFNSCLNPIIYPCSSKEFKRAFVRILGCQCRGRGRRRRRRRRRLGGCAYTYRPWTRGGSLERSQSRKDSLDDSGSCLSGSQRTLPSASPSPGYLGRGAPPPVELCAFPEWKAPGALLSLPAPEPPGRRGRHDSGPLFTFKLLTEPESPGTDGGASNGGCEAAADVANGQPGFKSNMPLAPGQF

[7] = Selectivity for dopamine D2 over adrenergic alpha-1 receptor; how it was run: as §2
[8] = species: Rattus norvegicus; assay: Selectivity for ADRA1D over ADRA1B; how it was run: as §1
[9] = target: Alpha adrenergic receptor 1A and 1B (Rattus norvegicus) (UniProt P15823+P43140); assay: Selectivity for ADRA1B over ADRA1A; assay type: protein assay; how it was run: as §1
Alpha adrenergic receptor 1A and 1B (Rattus norvegicus), sequence (P15823 whole entry, looked up): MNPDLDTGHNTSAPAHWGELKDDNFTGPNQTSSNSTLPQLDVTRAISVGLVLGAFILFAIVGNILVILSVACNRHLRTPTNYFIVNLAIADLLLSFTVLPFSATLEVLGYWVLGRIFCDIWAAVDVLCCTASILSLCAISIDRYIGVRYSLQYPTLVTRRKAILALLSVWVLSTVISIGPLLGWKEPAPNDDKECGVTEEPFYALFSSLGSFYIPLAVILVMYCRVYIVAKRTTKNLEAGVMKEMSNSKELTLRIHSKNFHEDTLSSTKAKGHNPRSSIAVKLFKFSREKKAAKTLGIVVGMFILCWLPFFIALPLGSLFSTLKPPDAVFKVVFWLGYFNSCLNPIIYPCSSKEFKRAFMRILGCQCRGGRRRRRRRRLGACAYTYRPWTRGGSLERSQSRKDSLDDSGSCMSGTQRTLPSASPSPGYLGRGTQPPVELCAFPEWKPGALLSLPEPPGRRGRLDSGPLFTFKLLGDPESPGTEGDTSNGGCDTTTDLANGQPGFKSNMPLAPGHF
Alpha adrenergic receptor 1A and 1B (Rattus norvegicus), sequence (P43140 whole entry, looked up): as the sequence (P43140 whole entry, looked up, one chain of several) above

| Structure (SMILES) | pKb [1] | Ratio pKb [2] | Ki [3] [nM] | Ratio Ki [4] | Ki [5] [nM] | Ki [6] [nM] | Ratio Ki [7] | Ratio pKb [8] | Ratio pKb [9] |
| --- | --- | --- | --- | --- | --- | --- | --- | --- | --- |
| O=c1[nH]c2[nH]c(-c3ccc(Cl)cc3)cc2c(=O)n1CCN1CCN(c2ccccc2Cl)CC1 | 7.66 | 18 | 2370 | 206 | 1510 | 2.64 | 898 | 10 | 2 |
| COc1ccc(-c2cc3c(=O)n(CCN4CCN(c5ccccc5Cl)CC4)c(=O)[nH]c3[nH]2)cc1 | 7.69 | 2 | 165 | 17 | 1070 | 16.4 | 10 | 0.5 | 4 |
| Cc1ccc(-c2cc3[nH]c(=O)n(CCN4CCN(c5ccccc5Cl)CC4)c(=O)c3[nH]2)cc1 | 6.44 | 0.5 | > 10000 | > 500 | > 10000 | 17.26 | > 500 | 1 | 0.4 |
| Cc1ccc(-c2cc3c(=O)n(CCN4CCN(c5ccccc5Cl)CC4)c(=O)[nH]c3[nH]2)cc1 | 7.78 | 3 | 1720 | 33 | 1810 | 11.71 | 147 | 2 | 2 |
